# FN deposit inh – fibronectin deposition inhibition; AH1F fibroblasts, Alexa488-fibronectin deposition fluorescence, overnight; inhibition, % at 12.6 µM; 0.086% of 350,000 active; AID 743247;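 active means mean inhibition across replicates of 30% or more, regardless of how many single replicates reach that level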;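 further: positive control wells lacked labelled fibronectin entirely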
#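 Material – AH1F fibroblast monolayer, labelled fibronectin deposition · Reagent – labelled fibronectin 24 nM · Timing – 1 h adhesion, overnight exposure · Measured by – fluorescence at 485 nm excitation, 525 nm emission · Read-out – inhibition of fibronectin deposition signal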
# Efflux pump inh – antifungal efflux pump inhibition, Nile Red retention; AID 485275; 0.44% of 330,000 active; S. cerevisiae Candida pump triplex; inhibition, % at 10 µM;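 active means plate passing quality check with inhibition over a set limit, or well fluorescence over plate mean plus 4 SD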;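 further: Nile Red retained in pooled yeast measured as flow cytometry median fluorescence; 0% = buffer negative control and 100% = Enniatin B positive control; higher means more Nile Red kept so more efflux inhibition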
# SR-BI HDL uptake – mouse SR-BI HDL lipid transfer inhibition; 0.96% of 320,000 active; ldlA[mSR-BI] CHO cells, DiI-HDL uptake fluorescence, 3 h; Q61009; AID 488896; inhibition, % at 12.5 µM;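 active means mean replicate inhibition of at least 70% and a set share of replicates each scoring 70 or more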;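 further: 0% = median of neutral control wells and 100% = median of positive control wells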
# Target sequence (Q61009 whole entry, looked up): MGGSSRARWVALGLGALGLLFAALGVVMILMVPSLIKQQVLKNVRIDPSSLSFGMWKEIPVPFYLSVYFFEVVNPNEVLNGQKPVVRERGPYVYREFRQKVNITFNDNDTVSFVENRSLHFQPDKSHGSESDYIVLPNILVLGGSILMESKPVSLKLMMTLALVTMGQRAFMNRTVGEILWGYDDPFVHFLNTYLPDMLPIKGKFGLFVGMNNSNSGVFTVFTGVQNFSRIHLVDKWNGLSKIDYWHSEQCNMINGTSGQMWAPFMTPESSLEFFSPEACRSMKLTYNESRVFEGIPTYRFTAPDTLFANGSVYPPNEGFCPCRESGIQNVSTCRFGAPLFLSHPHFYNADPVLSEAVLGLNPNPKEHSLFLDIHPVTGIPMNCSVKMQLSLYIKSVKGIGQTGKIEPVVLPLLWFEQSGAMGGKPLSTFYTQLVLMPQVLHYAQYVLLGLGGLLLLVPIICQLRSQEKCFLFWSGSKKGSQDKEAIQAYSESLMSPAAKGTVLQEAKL
# SR-BI uptake up – activators of SR-BI mediated HDL lipid uptake; CHO ldlA[mSR-BI] cells, DiI-HDL uptake fluorescence, 3 h; 100 = double the neutral-control signal; activation, % at 12.5 µM; 0.096% of 320,000 active;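 active means mean replicate activation of at least 60% and every replicate at or above 60%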;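 further: 0% = median plate neutral-control signal and 100% = twice that signal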
#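 Test system: SR-BI-overexpressing, LDLR-lacking CHO cells; Medium: Ham's F12 with 0.5% BSA, HEPES 25 mM, pH 7.4; Schedule: 3 h, 37 °C; Technique: bottom-read fluorescence, 550/595 nm.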
# CaV13 ICDI inh – Primary screen for inhibitors of IQ motif and Ca2+-dependent inactivation inhibitor domain binding in CACNA1D, Förster resonance energy transfer in living cells, … | HEK cells, CFP/YFP FRET ICDI-IQ, plate reader, 10 min; percent FRET-ratio fall versus neutral wells | inhibition, % at 12.3 µM | 0.098% of 340,000 active;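 active means mean replicate inhibition of at least 30% and at least 1% of replicates passing that level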;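 further: 0% = median of the neutral control wells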
# Cmpd fluor yeast – flagged as fluorescent in efflux inhibitor counter-screen. shares compounds with Efflux pump inh. S. cerevisiae AD/pABC3, compound fluorescence, flow cytometry. fluorescence ratio to DMSO, % at 10 µM. 4% of 1,700 active;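 active means fluorescence ratio to DMSO above its plate's cutoff, the plate mean ratio plus 5 SD, cut at about 210% in these data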;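 further: unstained yeast with no Nile Red so the signal is compound autofluorescence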
# CaMdr1 efflux inh – inhibitors of Candida albicans Mdr1 efflux pump; shares compounds with Efflux pump inh; S. cerevisiae AD/CaMDR1, Nile Red efflux, flow cytometry; inhibition, % at 10 µM; 1% of 1,700 active; in the data active means inhibition above about 26%;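 further: 0% = DMSO vehicle and 100% = reference inhibitor; higher means more Nile Red retained so more efflux inhibition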
# CaCdr2 efflux inh – Candida Cdr2 efflux pump inhibition; Nile Red retention ratio vs DMSO, % at 10 µM; AID 588520; S. cerevisiae AD/CaCDR2, Nile Red retention, flow cytometry; 4% of 1,700 active; shares compounds with Efflux pump inh; in the data active means Nile Red retention ratio vs DMSO above about 190%;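 further: higher ratio means more blocking of Cdr2 efflux of the dye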
# CaCdr1 efflux inh – inhibitors of Candida albicans Cdr1 efflux pump; shares compounds with Efflux pump inh; S. cerevisiae AD/CaCDR1, Nile Red efflux, flow cytometry; inhibition, % at 10 µM; 1% of 1,700 active; AID 588522;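 active means inhibition above the screen-wide mean plus twice its standard deviation, cut at about 32% in these data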
# An asterisk follows results filed as active; . = no result shown. A selection: hits, their analogues and other compounds. The true share with any hit is near 1.2%.
SMILES,FN deposit inh,Efflux pump inh,SR-BI HDL uptake,SR-BI uptake up,CaV13 ICDI inh,Cmpd fluor yeast,CaMdr1 efflux inh,CaCdr2 efflux inh,CaCdr1 efflux inh
O=C(NC(=S)NNC(=O)c1ccc(Cl)cc1Cl)c1cccnc1,12,-1,-10,10,-3,.,.,.,.
COCC(=O)Nc1ccc2c(c1)[C@H]1C[C@H](CC(=O)N(C)C)O[C@@H](CO)[C@H]1O2,-3,.,.,.,.,.,.,.,.
COc1ccc(CCC(=O)NNC(=O)Cn2nc(C)cc2C)cc1,.,5.5*,3,-3,.,110,0,98,0
CCN(CC)CCOC(=O)/C=C/c1ccccc1,8,0,-37,37,-5,.,.,.,.
CNC(=O)C[C@H]1CC[C@@H]2[C@H](COc3ccc(NC(=O)Nc4cc(C)cc(C)c4)cc3C(=O)N2C)O1,0,.,.,.,.,.,.,.,.
CCN(CC)C(=O)CSc1nnc(-c2ccncc2)n1N,-5,5.9*,-34,34,-4,109,0,98,1
CNC[C@@H]1Oc2ccc(N)cc2CC(=O)N(C)C[C@H]1C,-9,.,.,.,.,.,.,.,.
CCN1/C(=C/c2ccc3cc(C)ccc3[n+]2CC)Sc2ccccc21,-58,3.0*,62,-62,-65,.,5,143,2
CCC(=O)N(Cc1ccc(C)cc1)Cc1cc2cc3c(cc2[nH]c1=O)OCO3,.,11*,3,-3,-8,105,0,108,0
COc1ccc(C(=O)CN2C(=O)NC3(CCCCCC3)C2=O)cc1,1,6.2*,8,-8,-6,99,0,104,0
CCN(CC)c1cccc(OCC(=O)N(C)CCC#N)c1,.,2.1*,53,-53,.,202,1,142,1
COCC(=O)N1CC[C@@H]2[C@H]1c1cc(-c3cccc(OC)c3)ccc1N(C)[C@H]2CO,-1,.,.,.,.,.,.,.,.
C[C@H](CO)N1C[C@H](C)[C@H](CN(C)S(=O)(=O)c2cccs2)Oc2ccc(NC(=O)CCC(F)(F)F)cc2C1=O,0,.,.,.,.,.,.,.,.
O=C(CSc1nc2ccccc2s1)N/N=C/c1ccccc1C(=O)O,5,0,.,.,-1,.,.,.,.
COc1ccc(-c2cc(C(=O)N3CCN(c4ccccc4)CC3)c3ccccc3n2)cc1OC,.,0,18,-18,-3,.,.,.,.
N#Cc1cnc(NN)nc1,-3,0.9*,-5,5,.,107,0,106,0
COc1ccc(C[C@@H]2CCn3cc(nn3)COC[C@H](C(C)C)NC2=O)cc1,-7,.,.,.,.,.,.,.,.
CCCCC1(C(=O)OCC)CC(CSC(=N)N)OC1=O (configuration not stated),2,0.6*,-3,3,5,92,0,104,0
CCOc1ccc(S(=O)(=O)N2CCN(C(=O)c3ccncc3)CC2)cc1,-6,7.4*,5,-5,-8,89,0,91,0
CC1(C)OC(=O)C(=NNc2ccccc2)C(=O)O1,9,9.7*,-17,17,-4,110,0,105,0
C/C(CC(=O)NCc1ccccc1)=N\NC(N)=S,-17,0,48,-48,-5,.,.,.,.
COc1cccc(NC(=O)C/C(C)=N/NC(=O)c2ccccc2Cl)c1,-6,0.8*,-9,9,-5,100,0,94,0
C/C=C/c1cccc(-c2nc(C(=O)NC3CCC3)cc3c2[C@@H](CCO)N([S@](=O)C(C)(C)C)C3)c1,10,.,.,.,.,.,.,.,.
O=C(COCC(=O)N/N=C/c1ccc(F)cc1)N/N=C/c1ccc(F)cc1,0,1.8*,-12,12,-2,94,0,100,0
CCC(C)c1ccc(C(C)NC(=S)NC2CCCCC2)cc1 (configuration not stated),-3,1.5*,-11,11,-9,99,0,95,0
SMILES,FN deposit inh,Efflux pump inh,SR-BI HDL uptake,SR-BI uptake up,CaV13 ICDI inh,Cmpd fluor yeast,CaMdr1 efflux inh,CaCdr2 efflux inh,CaCdr1 efflux inh
C[C@@H]1CN([C@@H](C)CO)C(=O)Cc2cc(NC(=O)CCCCCC(=O)Nc3ccccc3N)ccc2O[C@H]1CN(C)S(=O)(=O)c1cccs1,-4,.,.,.,.,.,.,.,.
COc1ccc(-c2nc3ccccc3c(=O)n2CCOc2ccc(C)cc2C)cc1,-1,0.7*,29,-29,-6,103,0,112,0
COC(=O)CCCC1=CC2=CC(=O)C(C)(OC(=O)c3cccs3)C(=O)C2=CN1c1ccc(OC)cc1 (configuration not stated),4,0.7*,3,-3,-5,106,0,107,0
COc1ccccc1-c1nc(C#N)c(N2CCN(C(c3ccccc3)c3ccccc3)CC2)o1,.,0.5*,-16,16,.,100,0,116,0
Cc1ccc(OCc2cc(C(=O)NCC(C)(C)N3CCOCC3)no2)cc1C,3,2,34,.,-5,98,0,98,1
CC(C)NCCCOc1ccc(Cl)cc1Br,-3,1.3*,-4,4,-4,98,0,107,0
CCCCCCCC(=O)Nc1cc(C(=O)NCCC)ccc1N1CCC2(CC1)CC(c1ccccc1)=NO2,4,0.9*,32,-32,-10,117,0,116,0
CCC(=O)c1cn(CC(=O)NCc2ccco2)c2ccccc12,.,0,-3,3,-5,.,.,.,.
O=C(CCN1C(=O)/C(=C/c2ccc(F)cc2)SC1=S)NCCCn1ccnc1,-18,2.1*,27,-27,-6,103,-1,98,0
C[C@H](CO)N1C[C@H](C)[C@H](CN(C)C(=O)C2CCCCC2)OCCCC[C@H](C)Oc2ccc(NC(=O)NC3CCCCC3)cc2C1=O,-7,.,.,.,.,.,.,.,.
CCCCc1cc(=O)oc2cc(OCC(=O)N3CCOCC3)ccc12,4,0,2,-2,-4,.,.,.,.
COc1ccc(/C=c2\s/c(=C(/C#N)C(=O)NCc3ccco3)n(-c3ccccc3)c2=O)cc1,3,0.7*,55,-55,-14,106,0,107,0

# Compound activity deposited in PubChem BioAssay by several laboratories.
